pKi: −log10 of the molar value.
Columns and labels:
[1] = target: T1, Serotonin 3 (5-HT3) receptor (Rattus norvegicus, UniProt P35563+Q9JJ16); test: Binding affinity at 5-hydroxytryptamine 3 receptor in rat cortical membrane by [3H]graniestron displacement.; format: cell membranes
T1 sequence (P35563 whole entry): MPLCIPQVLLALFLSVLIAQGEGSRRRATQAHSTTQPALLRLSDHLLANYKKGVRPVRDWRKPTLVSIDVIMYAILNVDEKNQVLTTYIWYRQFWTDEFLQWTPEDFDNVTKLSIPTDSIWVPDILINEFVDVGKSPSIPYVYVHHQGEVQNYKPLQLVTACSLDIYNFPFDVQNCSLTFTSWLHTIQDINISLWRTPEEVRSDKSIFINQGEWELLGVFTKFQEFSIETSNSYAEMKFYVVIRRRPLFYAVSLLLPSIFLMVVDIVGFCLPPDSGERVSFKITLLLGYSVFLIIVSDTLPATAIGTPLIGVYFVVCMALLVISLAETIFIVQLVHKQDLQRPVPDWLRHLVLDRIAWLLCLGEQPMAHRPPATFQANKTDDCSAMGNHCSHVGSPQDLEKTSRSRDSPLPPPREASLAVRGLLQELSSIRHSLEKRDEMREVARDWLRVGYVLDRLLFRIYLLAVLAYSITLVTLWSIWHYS
T1 sequence (Q9JJ16 whole entry): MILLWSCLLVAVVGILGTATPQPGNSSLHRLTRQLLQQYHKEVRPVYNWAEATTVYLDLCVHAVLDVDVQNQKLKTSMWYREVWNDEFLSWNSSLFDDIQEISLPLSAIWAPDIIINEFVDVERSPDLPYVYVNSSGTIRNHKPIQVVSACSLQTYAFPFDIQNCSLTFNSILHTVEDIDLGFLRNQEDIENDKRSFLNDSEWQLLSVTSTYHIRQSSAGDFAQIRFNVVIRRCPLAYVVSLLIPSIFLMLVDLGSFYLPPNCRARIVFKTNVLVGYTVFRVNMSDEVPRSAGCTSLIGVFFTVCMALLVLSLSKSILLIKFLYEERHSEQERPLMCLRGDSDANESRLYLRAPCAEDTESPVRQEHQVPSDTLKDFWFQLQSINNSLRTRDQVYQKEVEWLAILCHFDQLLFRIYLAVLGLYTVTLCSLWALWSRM
Procedure, shortened: (§1)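 Cortex and hippocampus of male Wistar rats homogenized in 50 mM Hepes pH 7.4 and assayed in 50 mM Hepes HCl pH 7.4. Filtered on GF/B presoaked in 0.1% polyethylenimine. Ki by Cheng-Prusoff from IC50. Mean ± SEM of three.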

[2] = target: T1, Serotonin 3 (5-HT3) receptor; test: Ability to displace [3H]granisetron specifically bound to 5-hydroxytryptamine 3 receptor in rat cortical membrane; format: cell membranes; procedure, shortened: as §1
[3] = target: Sodium-dependent serotonin transporter (Rattus norvegicus, UniProt P31652); test: Ability to displace [3H]paroxetine bound to Serotonin transporter receptor in rat forebrain
Sequence of Sodium-dependent serotonin transporter (P31652 whole entry): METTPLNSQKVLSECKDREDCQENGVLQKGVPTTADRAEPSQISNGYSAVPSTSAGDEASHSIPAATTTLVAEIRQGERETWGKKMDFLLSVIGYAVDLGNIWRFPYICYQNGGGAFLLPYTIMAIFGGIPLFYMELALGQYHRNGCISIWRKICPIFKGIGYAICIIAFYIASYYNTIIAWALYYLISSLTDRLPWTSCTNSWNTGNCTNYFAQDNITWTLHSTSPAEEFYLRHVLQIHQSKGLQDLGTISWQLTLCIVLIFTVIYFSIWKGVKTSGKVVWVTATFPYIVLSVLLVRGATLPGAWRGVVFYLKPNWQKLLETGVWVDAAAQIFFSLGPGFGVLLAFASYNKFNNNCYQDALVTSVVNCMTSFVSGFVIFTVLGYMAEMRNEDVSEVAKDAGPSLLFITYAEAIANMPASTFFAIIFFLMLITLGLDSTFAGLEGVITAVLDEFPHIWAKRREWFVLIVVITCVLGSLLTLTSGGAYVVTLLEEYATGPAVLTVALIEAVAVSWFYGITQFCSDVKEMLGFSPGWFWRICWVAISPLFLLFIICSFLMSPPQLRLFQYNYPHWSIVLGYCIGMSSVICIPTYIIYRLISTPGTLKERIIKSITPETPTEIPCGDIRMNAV
Procedure, shortened: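 Rat forebrain membranes (male Wistar), stored at -80 °C, in 50 mM Tris HCl pH 7.4. Nonspecific binding with 1 μM 6-nitroquipazine. Filtered on GF/B presoaked in 0.5% polyethylenimine. Ki from IC50 via Cheng-Prusoff. Mean ± SEM of three.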

[4] = target: T2, 5-hydroxytryptamine receptor 2C (Rattus norvegicus, UniProt P08909); test: Ability to displace [3H]mesulergine bound to 5-hydroxytryptamine 2C receptor in rat cortex; format: tissue-based
T2 sequence (P08909 whole entry): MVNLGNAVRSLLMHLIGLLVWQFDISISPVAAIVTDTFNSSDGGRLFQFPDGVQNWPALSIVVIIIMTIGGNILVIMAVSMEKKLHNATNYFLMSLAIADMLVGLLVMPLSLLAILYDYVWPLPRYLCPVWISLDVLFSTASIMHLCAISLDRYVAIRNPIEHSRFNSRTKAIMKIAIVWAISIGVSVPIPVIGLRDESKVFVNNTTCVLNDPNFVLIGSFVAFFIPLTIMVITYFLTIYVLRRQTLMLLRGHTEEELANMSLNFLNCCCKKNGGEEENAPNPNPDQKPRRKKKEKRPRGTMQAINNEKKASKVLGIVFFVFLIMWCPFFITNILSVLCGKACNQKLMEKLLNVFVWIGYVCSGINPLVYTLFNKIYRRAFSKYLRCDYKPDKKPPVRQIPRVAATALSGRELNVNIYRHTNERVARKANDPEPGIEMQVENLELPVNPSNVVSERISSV
Procedure, shortened: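 Cortical membranes from male Wistar rats in 50 mM Tris HCl pH 7.7 with 10 μM pargyline, 4 mM CaCl2 and 0.1% ascorbic acid. Nonspecific binding with 1 μM mianserine. Filtration assay. Ki from IC50 via Cheng-Prusoff. Mean ± SEM, n=3.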

[5] = target: 5-hydroxytryptamine receptor 2A (Rattus norvegicus, UniProt P14842); test: Ability to displace [3H]ketanserin bound to 5-hydroxytryptamine 2A receptor in rat pre-frontal cortex; format: tissue-based
Sequence of 5-hydroxytryptamine receptor 2A (P14842 whole entry): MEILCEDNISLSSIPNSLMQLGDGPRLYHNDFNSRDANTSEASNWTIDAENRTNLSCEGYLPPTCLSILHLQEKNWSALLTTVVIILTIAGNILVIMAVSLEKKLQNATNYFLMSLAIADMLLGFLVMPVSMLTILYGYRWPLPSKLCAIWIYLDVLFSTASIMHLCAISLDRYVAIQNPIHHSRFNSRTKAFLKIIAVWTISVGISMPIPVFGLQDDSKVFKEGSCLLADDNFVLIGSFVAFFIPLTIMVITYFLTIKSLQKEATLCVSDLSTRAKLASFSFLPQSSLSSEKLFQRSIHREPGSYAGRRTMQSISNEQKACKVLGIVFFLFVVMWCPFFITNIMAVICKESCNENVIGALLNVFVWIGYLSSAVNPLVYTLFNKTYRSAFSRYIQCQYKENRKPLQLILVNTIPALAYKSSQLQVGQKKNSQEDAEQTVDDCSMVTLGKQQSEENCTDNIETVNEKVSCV
Procedure, shortened: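 Rat prefrontal cortex membranes (male Wistar) in 50 mM Tris HCl pH 7.7. […] Nonspecific binding with 3 μM ketanserin. Filtered and counted by scintillation. IC50 converted to Ki via Cheng-Prusoff. Mean ± SEM of three determinations.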

[6] = target: T3, 5-hydroxytryptamine receptor 1A (Rattus norvegicus, UniProt P19327); test: Ability to displace [3H]- -OH-DPAT bound to 5-hydroxytryptamine 1A receptor in rat hippocampus; format: tissue-based
T3 sequence (P19327 whole entry): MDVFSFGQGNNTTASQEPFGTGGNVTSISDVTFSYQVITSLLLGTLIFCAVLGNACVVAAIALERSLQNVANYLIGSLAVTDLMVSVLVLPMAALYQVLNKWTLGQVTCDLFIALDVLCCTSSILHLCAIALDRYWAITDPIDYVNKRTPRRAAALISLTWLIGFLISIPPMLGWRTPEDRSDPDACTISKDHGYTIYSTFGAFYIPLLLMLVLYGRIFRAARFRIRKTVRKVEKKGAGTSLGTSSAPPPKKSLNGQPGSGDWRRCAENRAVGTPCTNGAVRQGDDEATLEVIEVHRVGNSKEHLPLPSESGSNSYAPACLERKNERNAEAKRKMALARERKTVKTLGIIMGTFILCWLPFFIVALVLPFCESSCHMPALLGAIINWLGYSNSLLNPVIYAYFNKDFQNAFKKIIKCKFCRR
Procedure, shortened: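 Male Wistar rat hippocampal membranes in 50 mM Tris HCl pH 7.4. Stopped by GF/B filtration, counted by scintillation. IC50 from competition curves, converted to Ki by Cheng-Prusoff. Mean ± SEM of three determinations.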

[7] = target: 5-hydroxytryptamine receptor 1B (Rattus norvegicus, UniProt P28564); test: Ability to displace [3H]5-HT bound to 5-hydroxytryptamine 1B receptor in rat striatum; format: tissue-based
Sequence of 5-hydroxytryptamine receptor 1B (P28564 whole entry): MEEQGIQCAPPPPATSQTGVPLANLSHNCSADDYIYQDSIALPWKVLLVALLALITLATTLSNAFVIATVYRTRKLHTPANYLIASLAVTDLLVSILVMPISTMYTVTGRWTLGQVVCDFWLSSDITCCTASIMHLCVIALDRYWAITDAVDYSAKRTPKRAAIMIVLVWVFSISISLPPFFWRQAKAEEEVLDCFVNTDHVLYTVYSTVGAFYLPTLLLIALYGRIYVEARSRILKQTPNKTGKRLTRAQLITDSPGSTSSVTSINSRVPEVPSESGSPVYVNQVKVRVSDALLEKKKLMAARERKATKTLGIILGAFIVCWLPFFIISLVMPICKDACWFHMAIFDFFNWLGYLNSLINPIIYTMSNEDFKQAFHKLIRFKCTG
Procedure, shortened: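 Striatal membranes from male Wistar rats in 50 mM Tris HCl pH 7.7 with 10 μM pargyline, 4 mM CaCl2 and 0.1% ascorbic acid. Filtration and scintillation counting. Ki from IC50 via Cheng-Prusoff. Mean ± SEM, n=3.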

Compound	pKi [2]	pKi [1]	other results
CN1CCN(c2cccc(C34C[C@H]5C[C@@H](C3)C[C@@H](C4)C5)n2)CC1	< 6.26	–	Log Ki [1]: < -6.26
CN1CCN(c2ccc3c(n2)C2CCCCC2CC3)CC1 (stereo not given)	6.18	6.18	–
C[N+]1(C)CCN(c2nc3ccccc3c3c2CCCC3)CC1	7.89	–	–
c1ccc2c3c(c(N4CCOCC4)nc2c1)CCCC3	< 4.77	–	–
CN1CCN(c2ccc3c(n2)-c2ccccc2CCC3)CC1	< 6.26	–	Log Ki [1]: < -6.26
CN1CCN(c2ccc3ccccc3n2)CC1	8.52	8.52	–
O=[N+]([O-])c1ccc2nc(N3CCNCC3)ccc2c1 [6-NITROQUIPAZINE]	7.24	–	pKi [3]: 9.92
CCCN(CCC)C1CCc2cccc(O)c2C1 (stereo not given) [8-OH-DPAT]	8.92	–	–
c1ccc2nc(N3CCNCC3)ccc2c1 [QUIPAZINE]	–	–	pKi [4]: 6.72; pKi [7]: 6.51

Second part, led by results:

pKi [2]	pKi [1]	Compound	other results
7.96	–	c1ccc(CN2CCN(c3nc4ccccc4c4c3CCCC4)CC2)cc1	–
6.96	6.96	CN1CCN(c2nc3c(c4c2CCCC4)CCCC3)CC1	–
8.72	–	CCN1CCN(c2nc3ccccc3c3c2CCCC3)CC1	–
6.08	6.08	CN1CCN(c2ccc3c(n2)CCc2ccccc2-3)CC1	–
9.08	9.08	CN1CCN(c2nc3ccccc3c3c2CC2CCC3C2)CC1 (stereo not given)	pKi [3]: 4.62; pKi [4]: 5.55; pKi [5]: 5.43; pKi [6]: 5.62; pKi [7]: 5.64
6.70	6.70	CN1CCN(c2ccc3ccc4ccccc4c3n2)CC1	–
6.70	6.70	CN1CCN(c2ccc3c(n2)-c2ccccc2CC3)CC1	–
7.85	7.85	CN1CCN(c2ccc3c(n2)-c2ccccc2C3)CC1	pKi [3]: 7.23; pKi [4]: 4.80; pKi [5]: 5.59; pKi [6]: 5.24; pKi [7]: 5.42
8.32	–	CN1CCCN(c2nc3ccccc3c3c2CCCC3)CC1	–
8.72	8.72	CN1CCN(c2nc3ccccc3c3ccccc23)CC1	–
9.64	9.64	CN1CCN(c2nc3ccccc3c3c2CCCC3)CC1	pKi [3]: 4.92; pKi [4]: 5.36; pKi [5]: 5.52; pKi [6]: 5.55; pKi [7]: < 5.40
8.77	–	c1ccc2c3c(c(N4CCNCC4)nc2c1)CCCC3	–
